Laboratory results as given in ChEMBL document CHEMBL1137378, “Antibacterial agent discovery using thymidylate synthase biolibrary screening” (J Med Chem, 2006).
In brackets after ≈: the same amount, converted by molar mass.

Key:
Staphylococcus aureus [1] = assay: Antibacterial activity against Staphylococcus aureus 341; assay type: functional
How it was run: (§1)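 Wild-type strain panel (18 Gram-positive and Gram-negative strains). Bacteria grown in Mueller-Hinton broth at 37 °C for 24 h. Exponentially growing cultures diluted in sterile liquid medium to a final inoculum of about 1 × 10⁴ CFU/mL, then exposed to increasing compound concentrations. MIC taken as the lowest concentration with no evident bacterial growth.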

Thymidylate synthase [2] = molecular target: T1, Thymidylate synthase (Lactobacillus casei, UniProt P00469); assay: Inhibition of Lactobacillus casei thymidylate synthase; design: species or system Lacticaseibacillus casei
T1 sequence (P00469 whole entry): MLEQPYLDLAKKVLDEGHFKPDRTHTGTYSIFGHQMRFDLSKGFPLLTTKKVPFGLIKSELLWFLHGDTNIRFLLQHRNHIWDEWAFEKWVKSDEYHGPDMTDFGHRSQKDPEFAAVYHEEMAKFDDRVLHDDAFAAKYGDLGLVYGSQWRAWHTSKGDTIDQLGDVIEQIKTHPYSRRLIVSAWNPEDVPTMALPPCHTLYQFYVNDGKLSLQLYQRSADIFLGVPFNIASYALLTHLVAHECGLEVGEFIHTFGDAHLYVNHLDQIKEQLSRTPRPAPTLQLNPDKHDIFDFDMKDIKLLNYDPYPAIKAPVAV

Vero [3] = assay: Cytotoxicity against Vero cells measured as percent of cell growth at 3.12 mg/L relative to control by MTT assay; assay type: functional, Chlorocebus sabaeus
How it was run: (§2)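 VERO cells grown in MEM with 5% heat-inactivated (56 °C, 30 min) FCS, penicillin, streptomycin and L-glutamine. Cultures were watched for 2 days and live cells counted. Cells were then exposed to increasing compound concentrations; wells with cells only served as control. After 24 h, mitochondrial dehydrogenase activity was read by MTT. Trypan blue exclusion was also run.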

[4] = Specificity Index, Ki for human thymidylate synthase/Ki for Cryptococcus neoformans thymidylate synthase
How it was run: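 Specificity index is Ki of hTS divided by Ki of the pathogen TS (LcTS, EcTS or CnTS). Each enzyme was purified to >95% and assayed spectrophotometrically at 340 nm, 20 °C. Buffer was TES 50 mM pH 7.4 with MgCl2, formaldehyde, EDTA and 2-mercaptoethanol, plus dUMP 100 µM, mTHF 140 µM and enzyme 0.07 µM.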

Vero [5] = assay: Cytotoxicity against Vero cells measured as percent of cell growth at 50 mg/L relative to control by MTT assay; assay type: functional, Chlorocebus sabaeus; how it was run: as §2
[6] = system: Staphylococcus saprophyticus; assay: Antibacterial activity against Staphylococcus saprophyticus ATCC 15305; assay type: functional; how it was run: as §1
Staphylococcus aureus [7] = assay: Antibacterial activity against Staphylococcus aureus K28; assay type: functional; how it was run: as §1
Vero [8] = assay: Cytotoxicity against Vero cells measured as percent of cell growth at 25 mg/L relative to control by MTT assay; assay type: functional, Chlorocebus sabaeus; how it was run: as §2
Thymidylate synthase [9] = molecular target: T2, Thymidylate synthase (Cryptococcus neoformans var. neoformans B-3501A, UniProt P0CS13); assay: Inhibition of Cryptococcus neoformans thymidylate synthase
T2 sequence (P0CS13 whole entry): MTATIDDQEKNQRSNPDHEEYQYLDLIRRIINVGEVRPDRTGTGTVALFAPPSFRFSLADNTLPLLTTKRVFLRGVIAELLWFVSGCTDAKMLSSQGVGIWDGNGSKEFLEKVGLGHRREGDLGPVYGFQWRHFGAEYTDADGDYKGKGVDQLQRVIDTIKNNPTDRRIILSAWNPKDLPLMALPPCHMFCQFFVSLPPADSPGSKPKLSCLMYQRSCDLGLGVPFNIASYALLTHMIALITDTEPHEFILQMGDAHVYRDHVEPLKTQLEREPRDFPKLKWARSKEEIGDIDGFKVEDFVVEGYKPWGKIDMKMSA

Citrobacter = assay: Antibacterial activity against Citrobacter 224; assay type: functional; how it was run: as §1
[10] = Specificity Index, Ki for human thymidylate synthase/Ki for Escherichia coli thymidylate synthase
Listeria monocytogenes [11] = assay: Antibacterial activity against Listeria monocytogenes 5; assay type: functional; how it was run: as §1
Escherichia coli [12] = assay: Antibacterial activity against Escherichia coli 256; assay type: functional; how it was run: as §1
Thymidylate synthase [13] = molecular target: Thymidylate synthase (Escherichia coli, UniProt C3SWJ7); assay: Inhibition of Escherichia coli thymidylate synthase
Thymidylate synthase (Escherichia coli, UniProt C3SWJ7), sequence (C3SWJ7 whole entry): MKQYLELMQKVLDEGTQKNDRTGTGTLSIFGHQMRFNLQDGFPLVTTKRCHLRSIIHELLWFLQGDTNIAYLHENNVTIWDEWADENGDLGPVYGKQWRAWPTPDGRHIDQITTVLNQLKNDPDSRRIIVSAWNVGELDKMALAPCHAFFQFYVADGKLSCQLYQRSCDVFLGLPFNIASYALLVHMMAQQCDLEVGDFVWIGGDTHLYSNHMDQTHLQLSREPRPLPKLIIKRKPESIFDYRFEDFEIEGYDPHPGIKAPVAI

Vero [14] = assay: Cytotoxicity against Vero cells measured as percent of cell growth at 6.25 mg/L relative to control by MTT assay; assay type: functional, Chlorocebus sabaeus; how it was run: as §2
Thymidylate synthase [15] = molecular target: Thymidylate synthase (Homo sapiens, UniProt P04818); assay: Inhibition of human thymidylate synthase
Thymidylate synthase (Homo sapiens, UniProt P04818), sequence (P04818 whole entry): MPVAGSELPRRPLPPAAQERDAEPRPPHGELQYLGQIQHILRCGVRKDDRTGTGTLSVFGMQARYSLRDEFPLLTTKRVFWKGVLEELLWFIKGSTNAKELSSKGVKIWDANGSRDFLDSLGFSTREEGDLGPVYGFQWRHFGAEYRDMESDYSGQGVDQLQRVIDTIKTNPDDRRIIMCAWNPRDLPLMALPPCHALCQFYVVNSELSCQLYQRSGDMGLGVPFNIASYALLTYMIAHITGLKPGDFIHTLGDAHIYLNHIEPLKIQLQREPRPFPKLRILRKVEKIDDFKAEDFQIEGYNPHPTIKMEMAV

Listeria monocytogenes [16] = assay: Antibacterial activity against Listeria monocytogenes 8; assay type: functional; how it was run: as §1
[17] = Specificity Index, Ki for human thymidylate synthase/Ki for Lactobacillus casei thymidylate synthase
Staphylococcus aureus [18] = assay: Antibacterial activity against Staphylococcus aureus ATCC 29213; assay type: functional; how it was run: as §1
Listeria monocytogenes [19] = assay: Antibacterial activity against Listeria monocytogenes 6; assay type: functional; how it was run: as §1
Enterococcus faecalis = assay: Antibacterial activity against Enterococcus faecalis ATCCC29212; assay type: functional; how it was run: as §1
Streptococcus = assay: Antibacterial activity against Streptococcus 42; assay type: functional; how it was run: as §1
Listeria monocytogenes [20] = assay: Antibacterial activity against Listeria monocytogenes 4; assay type: functional; how it was run: as §1
Listeria monocytogenes [21] = assay: Antibacterial activity against Listeria monocytogenes 3; assay type: functional; how it was run: as §1
Dihydrofolate reductase = molecular target: T3, Dihydrofolate reductase (Homo sapiens, UniProt P00374); assay: Inhibition of human dihydrofolate reductase
T3 sequence (P00374 whole entry): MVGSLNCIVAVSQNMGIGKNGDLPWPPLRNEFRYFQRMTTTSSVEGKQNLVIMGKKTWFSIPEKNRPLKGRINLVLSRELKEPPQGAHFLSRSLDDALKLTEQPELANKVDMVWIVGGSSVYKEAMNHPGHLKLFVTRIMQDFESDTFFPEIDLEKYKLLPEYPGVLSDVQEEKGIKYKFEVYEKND
How it was run: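 Purified human DHFR assayed spectrophotometrically at 25 °C by the fall in A340 on DHF reduction. Ki from steady-state kinetics.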

Vero [22] = assay: Cytotoxicity against Vero cells measured as percent of cell growth at 12.05 mg/L relative to control by MTT assay; assay type: functional, Chlorocebus sabaeus; how it was run: as §2
Listeria monocytogenes [23] = assay: Antibacterial activity against Listeria monocytogenes 7; assay type: functional; how it was run: as §1
Escherichia coli [24] = assay: Antibacterial activity against Escherichia coli 292; assay type: functional; how it was run: as §1
Homo sapiens = species: Homo sapiens; assay: Selectivity Index, Ki for human dihydrofolate reductase/Ki for human thymidylate synthase
Listeria monocytogenes [25] = assay: Antibacterial activity against Listeria monocytogenes ATCC 4428; assay type: functional; how it was run: as §1
Staphylococcus aureus [26] = assay: Antibacterial activity against Staphylococcus aureus 343; assay type: functional; how it was run: as §1
[27] = system: Staphylococcus haemolyticus; assay: Antibacterial activity against Staphylococcus haemolyticus ATCC 2997; assay type: functional; how it was run: as §1
Vero [28] = assay: Cytotoxicity against Vero cells measured as percent of cell growth at 1.56 mg/L relative to control by MTT assay; assay type: functional, Chlorocebus sabaeus; how it was run: as §2

Compound	MIC (Staphylococcus aureus [1])	Ratio Ki [4]	MIC [6]	MIC (Staphylococcus aureus [7])	MIC (Citrobacter)	MIC (Listeria monocytogenes [11])	MIC (Escherichia coli [12])	MIC (Listeria monocytogenes [16])	MIC (Staphylococcus aureus [18])	MIC (Listeria monocytogenes [19])	MIC (Enterococcus faecalis)	MIC (Streptococcus)	MIC (Listeria monocytogenes [20])	MIC (Listeria monocytogenes [21])	Ki (Dihydrofolate reductase)	MIC (Listeria monocytogenes [23])	MIC (Escherichia coli [24])	MIC (Listeria monocytogenes [25])	MIC (Staphylococcus aureus [26])	MIC [27]	also measured
O=C1OC(c2ccc(O)c(Br)c2)(c2ccc(O)c(Br)c2)c2cccc3cccc1c23	5 µg/mL (≈ 9.5 µM)	0.4	5 µg/mL (≈ 9.5 µM)	5 µg/mL (≈ 9.5 µM)	> 50 µg/mL	5 µg/mL (≈ 9.5 µM)	> 50 µg/mL	5 µg/mL (≈ 9.5 µM)	5 µg/mL (≈ 9.5 µM)	5 µg/mL (≈ 9.5 µM)	10 µg/mL (≈ 19 µM)	5 µg/mL (≈ 9.5 µM)	5 µg/mL (≈ 9.5 µM)	2.5 µg/mL (≈ 4.75 µM)	15 µM	1 µg/mL (≈ 1.9 µM)	> 50 µg/mL	5 µg/mL (≈ 9.5 µM)	5 µg/mL (≈ 9.5 µM)	5 µg/mL (≈ 9.5 µM)	Ki (Thymidylate synthase [2]): 6.8 µM; Activity (Vero [3]): 100%; Activity (Vero [5]): 41%; Activity (Vero [8]): 84%; Ki (Thymidylate synthase [9]): 13 µM; Ratio Ki [10]: 5; Ki (Thymidylate synthase [13]): 0.9 µM; Activity (Vero [14]): 100%; Ki (Thymidylate synthase [15]): 4.7 µM; Ratio Ki [17]: 1; Activity (Vero [22]): 100%; Selectivity index (Homo sapiens): 3; Activity (Vero [28]): 100%
O=C1OC(c2ccc(O)c(F)c2)(c2ccc(O)c(F)c2)c2ccc(Cl)c3cccc1c23	10 µg/mL (≈ 22.8 µM)	> 38	10 µg/mL (≈ 22.8 µM)	10 µg/mL (≈ 22.8 µM)	> 50 µg/mL	10 µg/mL (≈ 22.8 µM)	> 50 µg/mL	25 µg/mL (≈ 57 µM)	10 µg/mL (≈ 22.8 µM)	10 µg/mL (≈ 22.8 µM)	25 µg/mL (≈ 57 µM)	10 µg/mL (≈ 22.8 µM)	10 µg/mL (≈ 22.8 µM)	10 µg/mL (≈ 22.8 µM)	12 µM	10 µg/mL (≈ 22.8 µM)	> 50 µg/mL	10 µg/mL (≈ 22.8 µM)	10 µg/mL (≈ 22.8 µM)	10 µg/mL (≈ 22.8 µM)	Ki (Thymidylate synthase [9]): 6.5 µM; Ratio Ki [10]: > 223; Ki (Thymidylate synthase [13]): 1.1 µM; Ratio Ki [17]: > 136; Selectivity index (Homo sapiens): < 0.05
O=C(O)c1cn(C2CC2)c2cc(N3CCNCC3)c(F)cc2c1=O [CIPROFLOXACIN]	1.2 µg/mL (≈ 3.62 µM)		1 µg/mL (≈ 3.02 µM)	0.5 µg/mL (≈ 1.51 µM)	> 25 µg/mL	2.5 µg/mL (≈ 7.54 µM)	> 25 µg/mL	1 µg/mL (≈ 3.02 µM)	0.5 µg/mL (≈ 1.51 µM)	2.5 µg/mL (≈ 7.54 µM)	12.5 µg/mL (≈ 37.7 µM)	> 5 µg/mL	1 µg/mL (≈ 3.02 µM)	2.5 µg/mL (≈ 7.54 µM)		1 µg/mL (≈ 3.02 µM)	> 25 µg/mL	2.5 µg/mL (≈ 7.54 µM)	0.5 µg/mL (≈ 1.51 µM)	2.5 µg/mL (≈ 7.54 µM)	
Cc1cc(O)c(C(C)C)cc1C1(c2cc(C(C)C)c(O)cc2C)OC(=O)c2ccc3ccccc3c21															13 µM						
